According to ChEMBL document CHEMBL1153987 (J Med Chem, 2009):
Activity calls are given as the source filed them. The rule behind the calls is not given here.

Columns and labels:
Jurkat [1] = assay: Inhibition of heat-induced HSP70 expression in human Jurkat cells at 50 ug/mL treated for 1 hr before heat induction by Western blot; format: functional, cell-based
[2] = target: Heat shock protein beta-1 (Homo sapiens) (UniProt P04792); assay: Enhancement of HSP27 Ser78 phosphorylation in human HeLa cells at 50 ug/mL treated for 1 hr; format: cell-based
Chain of Heat shock protein beta-1 (Homo sapiens) (P04792 whole entry): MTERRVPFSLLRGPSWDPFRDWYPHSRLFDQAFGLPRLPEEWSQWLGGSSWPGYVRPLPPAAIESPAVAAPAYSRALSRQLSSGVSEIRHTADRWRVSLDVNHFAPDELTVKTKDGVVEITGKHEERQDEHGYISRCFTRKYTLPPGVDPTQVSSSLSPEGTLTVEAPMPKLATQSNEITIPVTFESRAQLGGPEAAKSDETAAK
In short: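 HeLa cells in DMEM + 10% calf serum, exponentially growing, exposed 1 h to 50 μg/ml compound; total cell extracts probed by Western blot with rabbit antibody to human HSP27 phospho-Ser78, alkaline phosphatase-conjugated goat anti-rabbit secondary, colorimetric detection.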

[3] = Inhibition of CK2 assessed as level of ATP utilized by luciferase-based bioluminescence assay
[4] = Inhibition of CAMK2 assessed as level of ATP utilized by luciferase-based bioluminescence assay
Jurkat [5] = assay: Inhibition of heat-induced increase in nuclear HSF1 protein level in human Jurkat cells at 50 ug/mL treated for 1 hr before heat induction by Western blot; format: functional, cell-based
In short: (§1)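 Cells were pretreated with compound for 1 h, then heat-shocked at 43 °C for 30 min. Nuclear extracts, the same ones prepared for EMSA, were analysed by Western blot with rabbit anti-HSF1 and goat anti-rabbit HRP, with chemiluminescent detection. Nuclear HSF1 level was read from band intensity. The phosphorylation state was read as reduced gel mobility of the HSF1 band.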

HeLa [6] = assay: Inhibition of heat-induced increase in nuclear HSF1 protein level in human HeLa cells at 50 ug/mL treated for 1 hr before heat induction by Western blot; format: functional, cell-based; in short: as §1
Jurkat [7] = assay: Inhibition of heat-induced increase in nuclear HSF1 protein phosphorylation in human Jurkat cells assessed as decrease in protein mobility at 50 ug/mL treated for 1 hr before heat induction by EMSA; format: functional, cell-based; in short: as §1
HeLa [8] = assay: Inhibition of heat-induced increase in nuclear HSF1 protein phosphorylation in human HeLa cells assessed as decrease in protein mobility at 50 ug/mL treated for 1 hr before heat induction by EMSA; format: functional, cell-based; in short: as §1

Compound | Activity (Jurkat [1]) | Activity [2] | IC50 [3] | IC50 [4] | Activity (Jurkat [5]) | Activity (HeLa [6]) | Activity (Jurkat [7]) | Activity (HeLa [8])
COC(=O)COc1cc(O)c2c(=O)c(O)c(-c3ccc(O)c(O)c3)oc2c1 | Active | Active | 0.85 µM | 9.1 µM |  |  |  | 
COc1cc(O)c2c(=O)c(O)c(-c3ccc(O)c(O)c3)oc2c1 [RHAMNETIN] | Active | Active | 9.7 µM | 8.9 µM |  |  |  | 
O=c1c(O)c(-c2ccc(O)c(O)c2)oc2cc(O)cc(O)c12 [QUERCETIN] | Active | Active | 5.6 µM | 3.3 µM | inactive | inactive | Active | Active
COc1cc(O)cc2oc(-c3ccc(O)c(O)c3)c(O)c(=O)c12 | inactive | inactive | > 100 µM | 4 µM |  |  |  | 
O=C(O)COc1c(-c2ccc(O)c(O)c2)oc2cc(O)cc(O)c2c1=O | inactive | inactive | 2.45 µM | > 100 µM |  |  |  | 
O=C(O)COc1cc(O)c2c(=O)c(O)c(-c3ccc(O)c(O)c3)oc2c1 | inactive | inactive | 9.7 µM | 9.3 µM |  |  |  | 
COc1cc(-c2oc3cc(O)cc(O)c3c(=O)c2O)ccc1O [ISORHAMNETIN] | Active | inactive | 0.5 µM | 0.91 µM |  |  |  | 
COC(=O)COc1cc(-c2oc3cc(O)cc(O)c3c(=O)c2O)ccc1O | Active | inactive | 53 µM | 6.3 µM |  |  |  | 
COc1c(-c2ccc(O)c(O)c2)oc2cc(O)cc(O)c2c1=O [3-O-METHYLQUERCETIN] | inactive | inactive | 0.83 µM | > 100 µM |  |  |  | 
COc1ccc(-c2oc3cc(O)cc(O)c3c(=O)c2O)cc1O [TAMARIXETIN] |  | inactive | > 100 µM | 16.4 µM |  |  |  | 
COC(=O)COc1cc(O)cc2oc(-c3ccc(O)c(O)c3)c(O)c(=O)c12 | inactive | inactive | > 100 µM | 69 µM |  |  |  | 
